The source made the active and inactive calls. The rule behind the calls is not given here. *1 amine or outer side, *2 acyl side, *3 side chain or, on linkers, in order; H or OH if unused. Where a SMILES comes first, the peptide text is derived from it. Bridges are numbered along the chain shown (N, C = ends). [ ]: non-standard residue; d: D form. The star is where a group is joined. hTyr(3S-OH,4S-OH,3'-OSO3H) = N[C@H](C(=O)O)[C@H](O)[C@@H](O)c1ccc(O)c(OS(=O)(=O)O)c1; Orn(4R-OH,5R-OH) = O=C([C@H](C[C@@H](O)[C@@H](O)N[*:3])N[*:1])[*:2]; Pro(3S-OH,4S-Me) = C[C@H]1CN[C@H](C(=O)O)[C@H]1O; X1 = CCCCCOc1ccc(-c2cc(-c3ccc(C(=O)*)cc3)no2)cc1; Gln(3R-OH) = NC(=O)C[C@@H](O)[C@H](N)C(=O)O; Hyp = O=C(O)[C@@H]1C[C@@H](O)CN1
What was measured:
Nakaseomyces glabratus [1] = assay: Antifungal activity against Candida glabrata ATCC 90030 assessed as growth inhibition at 0.0039 to 0.125 ug/ml after 48 hrs; format: functional, organism-based
How it was run: (§1)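 Inhibition curve in CLSI M27-A3 microdilution: RPMI 1640 with 0.2% glucose, MOPS-buffered to pH 7.0, final inoculum 1 × 10^3 cells/ml. OD600 was read on a microplate spectrophotometer at 24 h and 48 h. Percent inhibition was calculated relative to the growth-control well.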

Nakaseomyces glabratus [2] = assay: Antifungal activity against Candida glabrata ATCC 90030 assessed as growth inhibition at 0.0039 to 0.125 ug/ml after 24 hrs; format: functional, organism-based; how it was run: as §1
Nakaseomyces glabratus [3] = assay: Antifungal activity against Candida glabrata ATCC 90030 after 48 hrs by broth microdilution method in presence of 2% glucose; format: functional; settings: ATCC 90030, 48 h
How it was run: (§2)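 CLSI M27-A3 broth microdilution in RPMI 1640 (pH 7.0, 0.165 M MOPS) with glucose at 2%, 0.2%, 0.1%, 0.05% or 0.02%, or with 0.2% glycerol in place of glucose. Inoculum from 24-h SDA culture at 35°C, final 1 × 10^3 cells/ml. Incubated 48 h. MIC is the lowest concentration giving a prominent turbidity drop; OD600 also read against the growth control.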

Nakaseomyces glabratus [4] = assay: Antifungal activity against Candida glabrata ATCC 90030 after 48 hrs by broth microdilution method in presence of 0.2% glucose; format: functional; settings: ATCC 90030, 48 h; how it was run: as §2
Nakaseomyces glabratus [5] = assay: Antifungal activity against Candida glabrata ATCC 90030 after 48 hrs by broth microdilution method in presence of 0.1% glucose; format: functional; settings: ATCC 90030, 48 h; how it was run: as §2
Nakaseomyces glabratus [6] = assay: Antifungal activity against Candida glabrata ATCC 90030 after 48 hrs by broth microdilution method in presence of 0.05% glucose; format: functional; settings: ATCC 90030, 48 h; how it was run: as §2
Nakaseomyces glabratus [7] = assay: Antifungal activity against Candida glabrata ATCC 90030 after 48 hrs by broth microdilution method in presence of 0.02% glucose; format: functional; settings: ATCC 90030, 48 h; how it was run: as §2
Nakaseomyces glabratus [8] = assay: Antifungal activity against Candida glabrata ATCC 90030 after 48 hrs by broth microdilution method in presence of 0.2% glycerol; format: functional; settings: ATCC 90030, 48 h; how it was run: as §2
Nakaseomyces glabratus [9] = assay: Antifungal activity against Candida glabrata ATCC 90030 infected in ICR mouse assessed as fungal load in kidney at 0.025 mg/kg/day, sc for 8 days measured on day 8; format: functional; settings: route subcutaneous
How it was run: (§3)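 Four-week-old male SPF ICR mice (n=5/group) were made neutropenic with cyclophosphamide 200 mg/kg ip on day −3 and 100 mg/kg on day +1. They were infected iv (tail vein) with 7.68 × 10^6 CFU/mouse in saline. Dosing was sc once daily for 8 days from 2 h post-infection; controls got saline. Day-8 kidney homogenates were plated on SDA with 0.1 mg/ml imipenem, 35°C, 5 days. Result is log CFU/kidneys, Dunnett test versus control.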

Nakaseomyces glabratus [10] = assay: Antifungal activity against Candida glabrata ATCC 90030 infected in ICR mouse assessed as fungal load in kidney at 0.05 mg/kg/day, sc for 8 days measured on day 8; format: functional; settings: route subcutaneous; how it was run: as §3
Nakaseomyces glabratus [11] = assay: Antifungal activity against Candida glabrata ATCC 90030 infected in ICR mouse assessed as fungal load in kidney at 0.1 mg/kg/day, sc for 8 days measured on day 8; format: functional; settings: route subcutaneous; how it was run: as §3
Nakaseomyces glabratus [12] = assay: Antifungal activity against Candida glabrata ATCC 90030 infected in ICR mouse assessed as fungal load in kidney at 0.5 mg/kg/day, sc for 8 days measured on day 8; settings: route subcutaneous
Nakaseomyces glabratus [13] = assay: Antifungal activity against Candida glabrata ATCC 90030 infected in ICR mouse assessed as fungal load in kidney at 0.25 mg/kg/day, sc for 8 days measured on day 8; settings: route subcutaneous
Nakaseomyces glabratus [14] = assay: Antifungal activity against Candida glabrata ATCC 90030 infected in ICR mouse assessed as fungal load in kidney at 0.125 mg/kg/day, sc for 8 days measured on day 8; settings: route subcutaneous
Nakaseomyces glabratus [15] = assay: Antifungal activity against Candida glabrata ATCC 90030 infected in ICR mouse assessed as fungal load in kidney at 2.5 mg/kg/day, sc for 8 days measured on day 8; format: functional; settings: route subcutaneous
How it was run: (§4)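 Four-week-old male SPF ICR mice made neutropenic with cyclophosphamide ip, 200 mg/kg on day −3 and 100 mg/kg on day +1. Infected iv by tail vein with 7.68 × 10^6 CFU from an overnight SDA culture in saline. Dosed sc once daily for 8 days starting 2 h post-infection, 5 mice per group, saline controls. Kidneys harvested on day 8, homogenates plated on SDA with imipenem, 5 days at 35°C, log CFU counted, Dunnett test.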

Nakaseomyces glabratus [16] = assay: Antifungal activity against Candida glabrata ATCC 90030 infected in ICR mouse assessed as fungal load in kidney at 5 mg/kg/day, sc for 8 days measured on day 8; format: functional; settings: route subcutaneous; how it was run: as §4
Nakaseomyces glabratus [17] = assay: Antifungal activity against Candida glabrata ATCC 90030 infected in ICR mouse assessed as fungal load in kidney at 10 mg/kg/day, sc for 8 days measured on […]; format: functional; settings: route subcutaneous
Nakaseomyces glabratus [18] = assay: Antifungal activity against Candida glabrata ATCC 90030 after 48 hrs by Almar blue assay in presence of 0.2% glucosel; settings: ATCC 90030, 48 h
Nakaseomyces glabratus [19] = assay: Antifungal activity against Candida glabrata ATCC 90030 after 24 hrs by broth microdilution method in presence of 2% glucose; format: functional; settings: ATCC 90030, 24 h
Nakaseomyces glabratus [20] = assay: Antifungal activity against Candida glabrata ATCC 90030 after 24 hrs by broth microdilution method in presence of 0.2% glucose; format: functional; settings: ATCC 90030, 24 h
Nakaseomyces glabratus [21] = assay: Antifungal activity against Candida glabrata ATCC 90030 after 24 hrs by broth microdilution method in presence of 0.1% glucose; format: functional; settings: ATCC 90030, 24 h
Nakaseomyces glabratus [22] = assay: Antifungal activity against Candida glabrata ATCC 90030 after 24 hrs by broth microdilution method in presence of 0.05% glucose; format: functional; settings: ATCC 90030, 24 h
Nakaseomyces glabratus [23] = assay: Antifungal activity against Candida glabrata ATCC 90030 after 24 hrs by broth microdilution method in presence of 0.02% glucose; format: functional; settings: ATCC 90030, 24 h
Nakaseomyces glabratus [24] = assay: Antifungal activity against Candida glabrata ATCC 90030 after 24 hrs by Almar blue assay in presence of 0.2% glucose; settings: ATCC 90030, 24 h

| Structure (SMILES) | MIC (Nakaseomyces glabratus [3]) | MIC (Nakaseomyces glabratus [4]) | MIC (Nakaseomyces glabratus [5]) | MIC (Nakaseomyces glabratus [6]) | MIC (Nakaseomyces glabratus [7]) | MIC (Nakaseomyces glabratus [8]) | log10cfu (Nakaseomyces glabratus [12]) | log10cfu (Nakaseomyces glabratus [13]) | log10cfu (Nakaseomyces glabratus [14]) | MIC (Nakaseomyces glabratus [18]) | further results |
| --- | --- | --- | --- | --- | --- | --- | --- | --- | --- | --- | --- |
| N=C(N)c1ccc(OCCCC2CCN(CCCOc3ccc(C(=N)N)cc3)CC2)cc1 | > 0.125 µg/mL | 0.0039 µg/mL | 0.0039 µg/mL | 0.001 µg/mL | 0.001 µg/mL | 0.0005 µg/mL |  |  |  |  | Activity (Nakaseomyces glabratus [1]): Active; Activity (Nakaseomyces glabratus [2]): Active; log10cfu (Nakaseomyces glabratus [9]): 4.3; log10cfu (Nakaseomyces glabratus [10]): 4; log10cfu (Nakaseomyces glabratus [11]): 3.86 |
| C[C@@H]1[C@H](O)[C@@H](C)/C=C/C=C/C=C/C=C/C=C/C=C/C=C/[C@H](O[C@@H]2O[C@H](C)[C@@H](O)[C@H](N)[C@@H]2O)C[C@@H]2O[C@](O)(C[C@@H](O)C[C@@H](O)[C@H](O)CC[C@@H](O)C[C@@H](O)CC(=O)O[C@H]1C)C[C@H](O)[C@H]2C(=O)O [AMPHOTERICIN B] | 2 µg/mL | 2 µg/mL | 2 µg/mL | 2 µg/mL | 2 µg/mL | 1 µg/mL | 2.93 | 4.53 | 4.61 |  |  |
| OC(Cn1cncn1)(Cn1cncn1)c1ccc(F)cc1F [FLUCONAZOLE] | 16 µg/mL | 8 µg/mL | 8 µg/mL | 8 µg/mL | 4 µg/mL | 4 µg/mL |  |  |  | 16 µg/mL | log10cfu (Nakaseomyces glabratus [15]): 4.96; log10cfu (Nakaseomyces glabratus [16]): 5.33; log10cfu (Nakaseomyces glabratus [17]): 4.62 |
| CCCCCOc1ccc(-c2cc(-c3ccc(C(=O)N[C@H]4C[C@@H](O)[C@@H](O)NC(=O)[C@@H]5[C@@H](O)[C@@H](C)CN5C(=O)[C@H]([C@H](O)CC(N)=O)NC(=O)[C@H]([C@H](O)[C@@H](O)c5ccc(O)c(OS(=O)(=O)O)c5)NC(=O)[C@@H]5C[C@@H](O)CN5C(=O)[C@H]([C@@H](C)O)NC4=O)cc3)no2)cc1 [MICAFUNGIN] (X1-[Orn(4R-OH,5R-OH)]T[Hyp][hTyr(3S-OH,4S-OH,3'-OSO3H)][Gln(3R-OH)][Pro(3S-OH,4S-Me)]; lactam 1-C) |  |  |  |  |  | 0.125 µg/mL | 3.59 | 5.21 | 5.13 | 0.0625 µg/mL | MIC (Nakaseomyces glabratus [19]): 0.0625 µg/mL; MIC (Nakaseomyces glabratus [20]): 0.0625 µg/mL; MIC (Nakaseomyces glabratus [21]): 0.0625 µg/mL; MIC (Nakaseomyces glabratus [22]): 0.0625 µg/mL; MIC (Nakaseomyces glabratus [23]): 0.125 µg/mL; MIC (Nakaseomyces glabratus [24]): 0.0625 µg/mL |
